Here are results for 4 compounds from ChEMBL document CHEMBL1125226, “Antineoplastic activity of didemnin congeners: nordidemnin and modified chain analogues” (1991).

For test [1], the system named is L1210. Kind of test: In vitro cytostatic activity determined on L1210 leukemia cells at 48 hours. Format: functional. The conditions noted are these: Mus musculus, L1210, 48 h; read-out: ID50 (the source's name). The essentials:
(§1)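 Log-phase L1210 cells were seeded at 0.8 × 10⁵ cells/mL in RPMI 1640 with 20% heat-inactivated horse serum, 2 mmol/L L-glutamine, streptomycin and penicillin. Drugs in ethanol (0.5% final) were tested at several concentrations.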

Test [2] deals with P388. Kind of test: Antitumor activity against P388 Leukemia from CDF1 female mice (T/C) as median survival time of treated mice (T) over that of control mice (C) at a dose of 0.12 mg/kg/day. In kind it is functional, Mus musculus. A digest of the protocol:
(§2)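 CDF1 female mice (BALB/c ♀ × DBA/2 ♂) given 10⁶ P388 cells ip on day 0. Drug in 2% methanol given ip on days 1, 5 and 9, 10 mice per group and more controls. Toxicity is survivors on day 5, with weight change between days 1 and 5. Mortality followed 30 days. T/C% is treated over control median survival (NCI method), significant at ≥125%.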

For test [3], the system named is P388. Kind of test: Antitumor activity against P388 Leukemia from CDF1 female mice as Median survival time of treated mice at a dose of 0.12 mg/kg/day. In kind it is functional, Mus musculus. The essentials: as §2
The subject of test [4] is P388. Kind of test: Antitumor activity against P388 Leukemia from CDF1 female mice as average weight change of animals between day 1 and day 5 after tumor implementation at a dose of 0.12 mg/kg/day. Format: functional, Mus musculus. A digest of the protocol: (§3)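 P388 leukemia: CDF1 female mice were inoculated ip with 10⁶ cells on day 0. Treatment in 2% methanol was given ip on days 1, 5 and 9, with 10 mice per group and a larger control group. Body weight was recorded on days 1 and 5 post-implant, and the average change was reported.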

For test [5], the system named is P388. Kind of test: Antitumor activity against P388 Leukemia from CDF1 female mice as the number of survivors on day 5 at a dose of 0.75 mg/kg/day. In kind it is functional, Mus musculus. A digest of the protocol: as §2
In test [6] the test system is P388. Kind of test: Antitumor activity against P388 Leukemia from CDF1 female mice as average weight change of animals between day 1 and day 5 after tumor implementation at a dose of 0.75 mg/kg/day. Format: functional, Mus musculus. A digest of the protocol:
as §3

Test [7] concerns P388. Kind of test: Antitumor activity against P388 Leukemia from CDF1 female mice as Median survival time of treated mice at a dose of 0.75 mg/kg/day. Format: functional, Mus musculus. A digest of the protocol: as §2
The test system of test [8] is L1210. Kind of test: In vitro cytostatic activity determined on L1210 leukemia cells at 24 hours. Format: functional. The conditions noted are these: Mus musculus, L1210, 24 h; read-out: ID50 (the source's name). A digest of the protocol:
as §1

Test [9] relates to P388. Kind of test: Antitumor activity against P388 Leukemia from CDF1 female mice (T/C) as median survival time of treated mice (T) over that of control mice (C) at a dose of 0.75 mg/kg/day. Format: functional, Mus musculus. A digest of the protocol: as §2

Converted amounts (≈) assume the structure as drawn.

With `COc1ccc(C[C@H]2C(=O)O[C@H](C)[C@H](NC(=O)[C@@H](CC(C)C)N(C)C(=O)C3CCCN3C(=O)CCc3ccc(O)cc3)C(=O)NC(C(C)C)[C@H](O)CC(=O)O[C@@H](C(C)C)C(=O)[C@H](C)C(=O)N[C@@H](CC(C)C)C(=O)N3CCC[C@H]3C(=O)N2C)cc1` (some centres not stated), the IC50 amounted to 1.5 ng/mL (≈ 1.28 nM) with L1210 [1] and 4.8 ng/mL (≈ 4.09 nM) in the test with L1210 [8]. The results for the T/C with P388 [2] and in the test with P388 [9] were 123% and 157%, respectively. Further, the “median survival time, days” value in the test with P388 [3] amounted to 14.7; in the test with P388 [7] it was 18.7. Also, the Body weight change is 0.2 g with P388 [4] and -1.1 g with P388 [6]. In the test with P388 [5], this compound showed a Toxicity of 1.
Turning to `CCCCCCCCCCCCCCCC(=O)N1CCCC1C(=O)N(C)[C@H](CC(C)C)C(=O)N[C@@H]1C(=O)NC(C(C)C)[C@H](O)CC(=O)O[C@@H](C(C)C)C(=O)[C@H](C)C(=O)N[C@@H](CC(C)C)C(=O)N2CCC[C@H]2C(=O)N(C)[C@@H](Cc2ccc(OC)cc2)C(=O)O[C@@H]1C` (some centres not stated), the IC50 in the test on L1210 [1] and in the test on L1210 [8] was greater than 1000 ng/mL throughout.
In the case of `COc1ccc(C[C@H]2C(=O)O[C@H](C)[C@H](NC(=O)[C@@H](CC(C)C)N(C)C(=O)C3CCCN3C(=O)[C@H](O)c3ccccc3)C(=O)NC(C(C)C)[C@H](O)CC(=O)O[C@@H](C(C)C)C(=O)[C@H](C)C(=O)N[C@@H](CC(C)C)C(=O)N3CCC[C@H]3C(=O)N2C)cc1` (some centres not stated), the IC50 turned out to be 1.3 ng/mL (≈ 1.12 nM) with L1210 [1] and 2 ng/mL (≈ 1.72 nM) in the test with L1210 [8]. For the same compound, the T/C in the test with P388 [2] was determined as 134%; with P388 [9], 159%. In addition, the “median survival time, days” value is recorded as 16 in the test on P388 [3] and 19 in the test on P388 [7]. The Body weight change was 0.2 g in the test with P388 [4] and -1.5 g with P388 [6]. In addition, the Toxicity in the test with P388 [5] turned out to be 1.
Turning to `COc1ccc(C[C@H]2C(=O)O[C@H](C)C(NC(=O)[C@H](CC(C)C)N(C)C(=O)C3CCCN3C(=O)[C@@H](C)O)C(=O)NC(C(C)C)[C@H](O)CC(=O)O[C@@H](C(C)C)C(=O)[C@H](C)C(=O)N[C@@H](CC(C)C)C(=O)N3CCC[C@H]3C(=O)N2C)cc1` (some centres not stated), the values for the IC50 in the test on L1210 [1] and in the test on L1210 [8] were 589 ng/mL (≈ 536 nM) and 1260 ng/mL (≈ 1150 nM), respectively.

Broadly, the T/C is the result in the treated group divided by that in the control group, in per cent.
